Data on 15 molecules can be found in ChEMBL document CHEMBL1138217, “Rapid discovery and structure-activity profiling of novel inhibitors of human immunodeficiency virus type 1 protease enabled by the copper(I)-catalyzed synthesis of 1,2,3-triazoles and their further functionalization” (J Med Chem, 2006).

As usually defined, the inhibition is the relative decrease from the control value, in per cent. Low readings indicate little suppression, high ones strong suppression. For orientation: Ki means a dissociation constant, usually derived from enzyme kinetics or from competition with a known ligand. Low readings indicate a stronger hold on the target, high ones a looser hold on the target. A word on the IC50: it is the concentration that gives 50% inhibition. A high value points to lower potency.

Experiment [1] has as its target Human immunodeficiency virus type 1 protease (Human immunodeficiency virus 1) (UniProt Q72874). Put plainly: Inhibition of HIV1 protease at 5 uM. Put shortly:
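Crude click-reaction DMSO mixtures (azide-alkyne, CuSO4 with copper turning, 1:1 tBuOH/H2O, 50 °C, 5 days) diluted to 5 µM in 0.1 M MES, 0.2 M NaCl, pH 5.25, 5% glycerol; HIV-1 protease 20 µg/mL plus fluorogenic substrate 50 µM added; fluorescence read directly in microplate; percent inhibition; TL-3 100 nM positive control.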

Experiment [2] concerns the target Human immunodeficiency virus type 1 protease (Human immunodeficiency virus 1, UniProt Q72874). Put plainly: Inhibition of HIV1 protease. In a few lines:
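HIV-1 protease (SF-2-WTQ7K-Pr construct for the isolated inhibitors) at 20 µg/mL with 50 µM fluorogenic substrate Abz-Thr-Ile-Nle/Phe-(p-NO2)Gln-Arg-NH2, in 0.1 M MES, 0.2 M NaCl, pH 5.25, 5% (v/v) glycerol. Crude mixtures were screened at 5 µM as percent inhibition.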

As to `CC(C)C[C@H](NC(=O)OC1CCCC1)[C@H](Cc1ccccc1)n1cc(CN2CCN(c3cccc(C(F)(F)F)c3)CC2)nn1`, the inhibition in experiment [1] was found to be 50%. The molecule also had a Ki in experiment [2] of 86 nM. In the same order, the values of `Cc1ccc(Cl)cc1N1CCN(Cc2cn([C@@H](Cc3ccccc3)[C@H](Cc3ccccc3)NC(=O)OC3CCCC3)nn2)CC1` are 94% and 23 nM. `CC[C@@H](O)c1c(CN2CCN(c3cc(C)ccc3C)CC2)nnn1[C@@H](Cc1ccccc1)[C@H](Cc1ccccc1)NC(=O)OC1CCCC1` yielded an inhibition constant Ki in experiment [2] of 42 nM. Take `Cc1ccc(Cl)cc1N1CCN(Cc2nnn([C@@H](Cc3ccccc3)[C@H](Cc3ccccc3)NC(=O)OC3CCCC3)c2[C@@H](C)O)CC1`: the Ki in experiment [2] is 28 nM.

`CC[C@H](O)c1c(CN2CCN(c3cc(C)ccc3C)CC2)nnn1[C@@H](Cc1ccccc1)[C@H](Cc1ccccc1)NC(=O)OC1CCCC1` showed a Ki in experiment [2] of 27 nM. On the same count and under the same terms, the value for `Cc1ccc(Cl)cc1N1CCN(Cc2nnn([C@@H](Cc3ccccc3)[C@H](Cc3ccccc3)NC(=O)OC3CCCC3)c2[C@H](C)O)CC1` was 21 nM. Still for that read-out and setting: the same measure for `Cc1ccc(C)c(N2CCN(Cc3nnn([C@@H](Cc4ccccc4)[C@H](Cc4ccccc4)NC(=O)OC4CCCC4)c3CO)CC2)c1`: 14 nM. Turning to `Cc1ccc(C)c(N2CCN(Cc3nnn([C@@H](Cc4ccccc4)[C@H](Cc4ccccc4)NC(=O)OC4CCCC4)c3[C@H](C)O)CC2)c1`, in experiment [2], the inhibition constant (Ki) was determined as 10 nM.

`Cc1ccc(C)c(N2CCN(Cc3cn([C@@H](Cc4ccccc4)[C@H](Cc4ccccc4)NC(=O)OC4CCCC4)nn3)CC2)c1` showed an inhibition in experiment [1] of 94%. Besides, in experiment [2], the half-maximal inhibitory concentration (IC50) was more than 25000 nM and the affinity corresponds to a Ki of 32 nM. In experiment [2], `Cc1ccc(Cl)cc1N1CCN(Cc2nnn([C@@H](Cc3ccccc3)[C@H](Cc3ccccc3)NC(=O)OC3CCCC3)c2CO)CC1` had a Ki of 8 nM. Regarding `CC(C)(C)OC(=O)N[C@@H](Cc1ccccc1)[C@H](Cc1ccccc1)N=[N+]=[N-]`, the Ki in experiment [2] stood at 31000 nM. Against the preceding molecule, the Ki is about 3900-fold higher. The same measure, in the same setting: the same measure for `Cc1ccc(C)c(N2CCN(Cc3nnn([C@@H](Cc4ccccc4)[C@H](Cc4ccccc4)NC(=O)OC4CCCC4)c3[C@@H](C)O)CC2)c1`: 25 nM. Molecule `Cc1ccc(Cl)cc1N1CCN(Cc2cn([C@@H](Cc3ccccc3)[C@H](Cc3ccccc3)NC(=O)CC3CCCC3)nn2)CC1` displayed an inhibition in experiment [1] of 28%. The Ki in experiment [2] is more than 2500 nM. The matching figures for `Cc1ccc(Cl)cc1N1CCN(Cc2cn([C@@H](Cc3ccccc3)[C@H](Cc3ccccc3)NC(=O)O[C@@H]3CCOC3)nn2)CC1`: 71% and 83 nM. Molecule `O=C(N[C@@H](Cc1ccccc1)[C@H](Cc1ccccc1)n1cc(CN2CCN(c3cccc(C(F)(F)F)c3)CC2)nn1)OC1CCCC1` (stereo in doubt; (S,S)-7d) registered an inhibition constant Ki in experiment [2] of 98 nM.
